CAL PDZ FP-1: CAL PDZ peptide-binding inhibitors, primary screen, biochemical, fluorescence polarization, Cer-tagged CAL PDZ, HTS; purified CAL PDZ, TMR-peptide fluorescence polarization, 1 h; inhibition, % at 20 µM; 0.02% of 330,000 active;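 active = highest replicate inhibition of at least 40%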;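 also: plate controls were DMSO neutral control wells for no effect and unlabeled competitor peptide control wells for full effect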
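Control set: unlabelled peptide and DMSO controls / Material: purified CerCALP PDZ construct / Timing: 1 h incubation at room temperature before polarization reading / Doses: 20 µM, one dose / Detection: fluorescence polarization (mP)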
DYRK1A inh: rat Dyrk1A kinase inhibitors, primary screen, biochemical, single point, plate reader; ADP-Glo luminescence, NFATc1 peptide; AID 504441, 2011; inhibition, % at 12.5 µM; 0.43% of 310,000 active; in the data active = inhibition above about 50%;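 also: plate controls were vehicle with enzyme for no effect and no enzyme for full effect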
Rtt109 Vps75: inhibitors of C. albicans Rtt109/Vps75 HAT, primary screen, biochemical, ThioGlo CoA-SH fluorescence, plate reader; 0.16% of 330,000 active; purified Rtt109/Vps75, 4 h; inhibition, % at 34.9 µM; Histone acetyltransferase RTT109 (Candida albicans (strain SC5314 / ATCC MYA-2876)), …;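 active = inhibition of at least 50% in every replicate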
dFosB act-1: activators of delta FosB homodimer, primary screen, biochemical, fluorescence polarization, TAMRA-CDK5 oligo, single point; 0.99% of 340,000 active; activation, % at 25 µM; AID 493131, 2011; Protein FosB (Mus musculus), P13346; purified delta FosB; percent of positive-control signal above neutral wells;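 active = mean activation above about 17%, with every replicate also reaching it, limit read from the data, passing the limit was not always enough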
Target sequence (P13346 whole entry, looked up): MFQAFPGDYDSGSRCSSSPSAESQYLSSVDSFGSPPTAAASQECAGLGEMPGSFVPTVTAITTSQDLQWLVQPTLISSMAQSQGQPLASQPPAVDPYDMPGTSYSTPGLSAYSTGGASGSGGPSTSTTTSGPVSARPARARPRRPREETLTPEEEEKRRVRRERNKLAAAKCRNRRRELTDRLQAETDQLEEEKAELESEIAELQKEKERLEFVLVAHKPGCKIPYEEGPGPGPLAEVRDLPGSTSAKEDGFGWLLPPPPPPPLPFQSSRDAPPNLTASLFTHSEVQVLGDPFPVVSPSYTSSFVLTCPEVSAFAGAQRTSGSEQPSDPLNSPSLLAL
CDK5 inh: inhibitors of human CDK5/p35 kinase, primary screen, biochemical, single concentration; inhibition, % at 10 µM; Recombinant CDK5/p35, ADP-Glo luminescence, 60 min; Cyclin-dependent kinase 5 (Homo sapiens) + Cyclin-dependent kinase 5 activator 1 (Homo …; 0.01% of 330,000 active;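 active = highest replicate inhibition of at least 50% and at least 75% of replicates reaching 50%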;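 also: plate controls were DMSO neutral control for no effect and GW8510 at 10 µM for full effect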
CAL PDZ FP-2: untagged CAL PDZ binding inhibitors, primary screen, biochemical, fluorescence polarization, HTS. Golgi-associated PDZ and coiled-coil motif-containing protein (Homo sapiens), Q9HD26. purified CAL PDZ, TMR-peptide fluorescence polarization, 1 h. inhibition, % at 24.9 µM. 0.92% of 300,000 active;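 active = mean inhibition of at least 30% with at least half of replicates also reaching 30%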;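 also: 0% = DMSO neutral control and 100% = excess unlabeled competitor peptide PRC23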
dFosB act-2: activators of mouse delta FosB DNA binding, confirmation, biochemical, fluorescence polarization, TAMRA-CDK5 oligo, cherry-picked samples; shares compounds with dFosB act-1; purified delta FosB; normalised: neutral wells 0, positive control 100; 2,400 tested, under 10 active; activation, % at 24.9 µM;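 active = highest replicate activation at or above 34% and every replicate reaching that threshold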;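 also: higher polarization means more probe DNA bound by delta FosB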
* = called active by the depositor; ? = inconclusive; / = no result given. In the library only some 2.2% were active in any assay of this set; here they are far more common.

SMILES	CAL PDZ FP-1	DYRK1A inh	Rtt109 Vps75	dFosB act-1	CDK5 inh	CAL PDZ FP-2	dFosB act-2
COc1ccc(-n2c(SCC(=O)Nc3cc(C)on3)nc3c(c2=O)SCC3)cc1	1.3	-3.4	-3.3	1.6	0.5	-2.6	/
Cc1ccc(C)c(NC(=O)CN(C)C(=O)CN2C(=O)C3CCCCC3C2=O)c1 (stereo not given)	-0.8	-7.9	-6.1	-11.6	-1.4	-2.1	/
N#C/C(=C/c1cn(-c2ccccc2)nc1-c1cccc(OCc2ccc(F)cc2)c1)C(=O)NCCCn1ccnc1	-1.5	-1.3	3.1	35.4*	0.3	-0.6	-1.7
C=CCN(C(=O)c1csnn1)C(C(=O)NC(C)(C)C)c1ccncc1 (stereo not given)	-0.4	-0.3	0.8	3.1	0.6	/	/
CC(C)Cn1c(N)c(/C=N/NC(=O)c2ccc(Cl)cc2)c(=O)n(C)c1=O	-0.5	-1.2	8.4	18.8*	0.6	/	2.8
O=C(CSc1nc2ccc(Cl)cc2[nH]1)c1ccc2c(c1)OCO2	0.1	7.2	1.2	-3.0	-5.6	-1.1	/
CC1CCN(CCn2c(=S)[nH]c3cc4c(cc3c2=O)OCO4)CC1	-2.6	/	-4.4	5.0	2.8	-4.7	/
CCOc1ccc(CCN2C(=S)N([C@@H](CC(C)C)CN3CCCC3CN3C(=S)NC[C@@H]3Cc3ccc(O)cc3)C[C@@H]2CC(C)C)cc1 (stereo not given in full)	0.1	/	-1.6	25.5*	0.2	-3.1	5.4
Cc1ccc2nc(SCC(=O)Nc3ccc4sc(C)nc4c3)c(C#N)cc2c1	-0.7	1.7	-2.4	25.0*	-1.6	-0.3	-4.8
CCN(CC)CCNC(=O)c1ccc(NC(=O)c2cc(S(=O)(=O)N3CCCCC3)ccc2N2CCOCC2)cc1	-1.8	/	-1.6	-18.4	0.8	-16.8	/
Cc1ccc(NC(=O)c2cc(NC(=O)c3ccco3)ccc2N2CCOCC2)cc1	-0.7	4.8	-3.5	4.4	-0.5	3.3	/
COc1ccc(NC(C)=O)cc1S(=O)(=O)N1CCN(C/C=C/c2ccccc2)CC1	0.8	0.1	3.9	-6.6	-1.8	1.1	/
O=C(CCCCn1c(=O)c2ccccc2n(CC(=O)Nc2cccc(F)c2)c1=O)NCc1ccco1	-0.3	-3.2	-9.5	24.4*	-2.0	-0.3	-6.8
COc1ccc(/C=C/C(=O)Oc2ccc(/C=N/NC(=O)c3ccncc3)cc2)cc1	-3.2	0.8	3.9	22.3*	-1.1	3.3	0.1
O=C(COC(=O)c1ccc([N+](=O)[O-])o1)Nc1cccc(S(=O)(=O)N2CCCCC2)c1	-0.1	/	3.6	-0.8	-0.5	-5.2	/
CCc1ccc2nc(SCC(=O)Nc3ccccc3N3CCOCC3)c(C#N)cc2c1	-1.9	1.2	-4.4	24.3*	1.5	-2.7	5.2
COc1ccccc1-n1c(SCC(=O)Nc2ccc(NC(C)=O)cc2)nc2c([nH]c3ccccc32)c1=O	-1.7	/	5.7	6.6	-1.4	/	/
Cc1nn(C)c(C)c1NC(=O)CSc1nc(-c2ccccc2Cl)nc2c1cnn2-c1ccccc1	-2.5	-7.3	-4.3	122.3*	-0.1	-5.1	6.3
CCn1c2ccccc2c2cc(NC(=O)COC(=O)c3ccc(O)cc3)ccc21	-2.6	8.2	-0.3	15.3	1.2	-2.7	/
COc1ccc(NC(=O)CSc2nc3scc(C)c3c(=O)[nH]2)cc1	-0.7	-1.1	7.4	11.0	-2.1	-2.5	/
CN1C(=O)Cc2cc(S(=O)(=O)Nc3ccc(Cl)cc3)ccc21	-1.4	1.7	7.4	0.2	0.9	2.3	/
NNC(=O)c1sc2cc(C(F)(F)F)cnc2c1-c1ccccn1	-0.3	-6.1	0.3	-7.1	0.6	3.0	/
NS(=O)(=O)c1ccc(NC(=O)c2ccc3c(c2)CCN3S(=O)(=O)c2ccccc2)cc1	-1.2	-0.5	10.6	32.4*	1.3	2.2	1.0
COc1ccc(Br)cc1S(=O)(=O)NCCCN1CCOCC1	-3.1	-9.4	-0.5	-3.1	-3.3	3.5	/
COc1cc(CCC(=O)OCC(=O)Nc2ccc(F)c(F)c2F)cc(OC)c1OC	0.4	5.9	3.1	-1.3	-1.3	0.3	/
SMILES	CAL PDZ FP-1	DYRK1A inh	Rtt109 Vps75	dFosB act-1	CDK5 inh	CAL PDZ FP-2	dFosB act-2
CN(CCNC(=O)C1CCCN(c2ncnc3c2nc2n3CCCCC2)C1)Cc1ccccc1 (stereo not given)	-1.8	3.6	3.0	-6.7	-3.0	-3.9	/
CC1(C)C2CCC1(CS(=O)(=O)NC(CC(=O)O)c1cccc(Br)c1)C(=O)C2 (stereo not given)	0.5	-8.4	15.9	7.0	-0.8	-2.5	/
O=C(N/N=C/c1ccc(OC(=O)c2ccc(Br)cc2)cc1)c1ccncc1	-1.2	3.6	-10.2	90.1*	1.3	/	6.2
Cc1ccc2nc(N(CCCN(C)C)C(=O)CN3C(=O)c4ccccc4C3=O)sc2c1	-6.7	-3.6	18.1	?	-1.2	-3.0	/
O=C(Cc1ccccc1)NNC1CC(=O)N(c2ccc(Cl)cc2)C1=O (stereo not given)	0.2	2.6	-2.9	-1.4	0.9	-3.8	/
Cc1cc(Br)cc(C)c1OCC(=O)NNC(=O)CCC(=O)NCc1ccccc1	0.1	-5.8	-1.3	49.2*	-1.1	/	3.4
CC(C)c1ccc(Nc2ccc(C(=O)O)cc2[N+](=O)[O-])cc1	-1.8	5.0	14.5	-10.5	-0.7	-1.6	/
COc1ccc(CCNC(=O)CN2C(=O)NC(C)(c3ccc([N+](=O)[O-])cc3)C2=O)cc1 (stereo not given)	-0.3	-1.7	13.5	-9.8	-2.1	/	/
Cc1ccc(NC(=O)Nc2nc3ccccc3s2)cc1NC(=O)Nc1nc2ccccc2s1	-1.2	-2.0	-2.7	31.8*	0.9	-2.4	1.3
O=C(CN1C(=O)NC(c2ccccc2)(c2ccccc2)C1=O)NCc1cccs1	0.0	-3.5	-0.1	-6.5	-0.2	-1.0	/
CCOC(=O)c1ccc(NC(=O)CC2S/C(=N/N=C3/NC(=O)CS3)NC2=O)cc1 (stereo not given)	0.1	/	-8.5	22.9*	1.0	2.2	0.5
O=C(COC(=O)c1cc([N+](=O)[O-])ccc1NCCO)Nc1cccc(S(=O)(=O)N2CCCC2)c1	-2.3	0.2	11.0	30.6*	-0.8	-3.3	1.4
CC(C)C[C@@H](CN1CCC[C@@H]1CN1C(=O)C(=O)NC[C@@H]1Cc1ccccc1)N1C[C@H](Cc2ccccc2)N(CC2CCCCCC2)C(=O)C1=O	0.0	/	3.3	34.6*	1.2	-5.6	4.8
